We go through 17 molecules from ChEMBL document CHEMBL2040794, “Synthesis and structure-activity analysis of new phosphonium salts with potent activity against African trypanosomes” (J Med Chem, 2012).

A short description of series [1]: Selectivity index, ratio of EC50 for human HEK cells to EC50 for wild type Trypanosoma brucei brucei Lister 427. Conditions: HEK cells, read-out: Ratio EC50. It counts as toxicity, cell-based, HEK293. The method, boiled down:
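Ratio of EC₅₀ in HEK cells to EC₅₀ in wild-type T. b. brucei s427, both from resazurin assays.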

The test system of the next series is L6. Briefly: Cytotoxicity against rat L6 cells after 72 hrs by alamar blue assay. It counts as cell-based. Conditions: Rattus norvegicus, L6, 72 h.
Series [2] has as its system Trypanosoma brucei rhodesiense. Briefly: Antitrypanosomal activity against Trypanosoma brucei rhodesiense STIB900 infected in rat L6 cells after 72 hrs by alamar blue assay. In kind it is functional, organism-based. Conditions: Trypanosoma brucei, STIB900, 72 h.
Series [3] has as its system Trypanosoma brucei brucei. Put plainly: Resistance factor, ratio of EC50 for diminazene aceturate-resistant TbAT1 gene-deficient Trypanosoma brucei brucei AT1-KO to EC50 for wild type Trypanosoma brucei brucei Lister 427. In kind it is functional. An outline of the steps:
(§1)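 Resistance factor is the EC50 in the resistant line (TbAT1-KO or B48) divided by the EC50 in wild-type s427. […] Resistant and wild-type EC50s were compared by Student t-test.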

Series [4] has as its system Trypanosoma brucei brucei. Put plainly: Antitrypanosomal activity against diminazene aceturate-resistant TbAT1 gene-deficient Trypanosoma brucei brucei AT1-KO after 3 days by alamar blue assay. In kind it is functional, organism-based. Conditions: Trypanosoma brucei, AT1-KO, 72 h. The method, boiled down:
(§2)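 Bloodstream-form T. b. brucei (wild-type s427; TbAT1-KO, made from s427 by TbAT1 deletion; B48, selected from TbAT1-KO in vitro on pentamidine, lacking functional HAPT1). Cells were exposed to compound for 48 h, then resazurin (Alamar blue) was added for a further 24 h. A single fluorescence reading gave EC50.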

Series [5] is described as follows: Cytotoxicity against human HEK cells after 3 days by alamar blue assay. It counts as cell-based, HEK293. Conditions: Homo sapiens, HEK293, 72 h. The method, boiled down: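 Human embryonic kidney cells tested by resazurin (Alamar blue) assay: 48 h with compound, then 24 h more after dye addition, single reading; EC₅₀ derived.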
Series [6] relates to Trypanosoma brucei brucei. Briefly: Antitrypanosomal activity against diminazene-, pentamidine-, and melaminophenyl arsenical-resistant HAPT1-deficient Trypanosoma brucei brucei B48 after 3 days by alamar blue assay. It counts as functional, organism-based. Conditions: Trypanosoma brucei, B48, 72 h. The method, boiled down:
as §2

For series [7], the system named is Trypanosoma brucei brucei. Put plainly: Resistance factor, ratio of EC50 for diminazene-, pentamidine-, and melaminophenyl arsenical-resistant HAPT1-deficient Trypanosoma brucei brucei B48 to EC50 for wild type Trypanosoma brucei brucei Lister 427. It counts as functional. The method, boiled down:
as §1

For series [8], the system named is Trypanosoma brucei brucei. Put plainly: Antitrypanosomal activity against wild type Trypanosoma brucei brucei Lister 427 after 3 days by alamar blue assay. In kind it is functional, organism-based. Conditions: Trypanosoma brucei, Lister 427, 72 h. The method, boiled down: as §2
The nature of series [9]: Selectivity index, ratio of EC50 for rat L6 cells to EC50 for Trypanosoma brucei rhodesiense STIB900. In kind it is toxicity, cell-based. Conditions: L6 cells, read-out: Ratio EC50. The method, boiled down:
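Ratio of EC₅₀ in L6 cells to EC₅₀ against T. b. rhodesiense STIB900, both from Alamar blue assays.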

Each structure is given as a SMILES string. Where only a bound is given, the exact number is not on record here.

With `Cc1ccc([P+](Cc2ccc(C(=O)c3ccc(C[P+](c4ccccc4)(c4ccccc4)c4ccc(C)cc4)cc3)cc2)(c2ccccc2)c2ccccc2)cc1.[Br-].[Br-]`, the selectivity ratio in series [1] amounted to 1450; in [9], 62. Besides, the EC50 with L6 is 16.3 µM; in series [2], 0.26 µM; in series [4], 0.182 µM; in series [5], 261 µM; in series [6], 0.183 µM; in [8] it was 0.18 µM. Moreover, the “Ratio EC50” value in [3] and in series [7] was 1 each time.

As to `CC[P+](CC)(CC)Cc1ccc(Cc2ccc(C[P+](CC)(CC)CC)cc2)cc1.[Br-].[Br-]`, the selectivity ratio in series [1] was over 14. The EC50 is 48.3 µM with L6; 18.7 µM in [2]; 18.5 µM in series [4]; over 300 µM in series [5]; 19.3 µM in series [6]; 21.5 µM in [8]. For the same molecule, the “Ratio EC50” value in [3] and in series [7] was 0.9 throughout.

As for `Cc1ccc([P+](CCc2ccc(CCc3ccc(CC[P+](c4ccc(C)cc4)(c4ccc(C)cc4)c4ccc(C)cc4)cc3)cc2)(c2ccc(C)cc2)c2ccc(C)cc2)cc1.[Cl-].[Cl-]`, the selectivity ratio in [1] was determined as 103; in [9], 40.3. The EC50 in the series with L6 was found to be 1.09 µM; in series [2], 0.027 µM; in series [4], 0.094 µM; in [5] it was 12.8 µM; in [6], 0.089 µM; in series [8], 0.125 µM. The figures for the “Ratio EC50” value in [3] and in series [7] were 0.8 and 0.7, respectively.

In the case of `CC[P+](CC)(CC)Cc1ccc(Oc2ccc(C[P+](CC)(CC)CC)cc2)cc1.[Br-].[Br-]`, the selectivity ratio in [1] is over 8. Further, the EC50 in the series with L6 was 102 µM; in series [2], 31.9 µM; in series [4] it was 34.9 µM; in series [5], over 300 µM; in series [6], 36.6 µM; in series [8] it was 36.5 µM. In addition, the “Ratio EC50” value in series [3] and in [7] was 1 in each case.

As to `C[P+](C)(Cc1ccc(Oc2ccc(C[P+](C)(C)c3ccccc3)cc2)cc1)c1ccccc1.[Br-].[Br-]`, the selectivity ratio in series [1] was over 40. In addition, the EC50 in the series on L6 is 84.5 µM; in [2], 3.83 µM; in series [4], 6.52 µM; in series [5], over 300 µM; in [6], 6.15 µM; in series [8] it was 7.22 µM. Moreover, the “Ratio EC50” value in series [3] and in series [7] was 0.9 throughout.

As for `C[P+](C)(Cc1ccc(Cc2ccc(C[P+](C)(C)c3ccccc3)cc2)cc1)c1ccccc1.[Br-].[Br-]`, the selectivity ratio in [1] was over 55. The EC50 in the series on L6 was over 142 µM; in series [2] it was 2.59 µM; in series [4], 4.6 µM; in series [5], over 300 µM; in [6], 3.84 µM; in series [8] it was 5.45 µM. Also, the “Ratio EC50” value in [3] is recorded as 0.8; in series [7], 0.7.

`FC(F)(F)c1ccc([P+](Cc2ccc(Oc3ccc(C[P+](c4ccc(C(F)(F)F)cc4)(c4ccc(C(F)(F)F)cc4)c4ccc(C(F)(F)F)cc4)cc3)cc2)(c2ccc(C(F)(F)F)cc2)c2ccc(C(F)(F)F)cc2)cc1.[Br-].[Br-]`: in series [1], the selectivity ratio amounted to 723. The EC50 amounted to 9.93 µM in the series with L6; 5.26 µM in [2]; 0.32 µM in series [4]; 174 µM in [5]; 0.28 µM in series [6]; 0.24 µM in series [8]. Besides, the “Ratio EC50” value in series [3] was 1.3; in series [7], 1.2.

As for `Fc1c(F)c(F)c([P+](Cc2ccc(Oc3ccc(C[P+](c4ccccc4)(c4ccccc4)c4c(F)c(F)c(F)c(F)c4F)cc3)cc2)(c2ccccc2)c2ccccc2)c(F)c1F.[Br-].[Br-]`, the selectivity ratio in [1] was over 10. The concentration for a half-maximal effect (EC50) with L6 was 5.35 µM; in series [2], 12.8 µM; in series [4] it was 9.9 µM; in [5], over 300 µM; in series [6] it was 6.68 µM; in series [8], 23.2 µM. For the same molecule, the “Ratio EC50” value in series [3] is 0.4; in [7], 0.3.

As to `C[P+](C)(Cc1ccc(C(=O)c2ccccc2)cc1)c1ccccc1.[Br-]`, the selectivity ratio in [1] is over 7. The EC50 in the series on L6 was over 241 µM; in series [2], 16.9 µM; in series [4], 46.6 µM; in series [5] it was over 300 µM; in series [6], 45.8 µM; in [8], 42.7 µM. Further, the “Ratio EC50” value in [3] and in [7] was 1.1 each time.

Regarding `CC(C)C[P+](Cc1ccc(C(=O)c2ccccc2)cc1)(CC(C)C)CC(C)C.[Br-]`, the selectivity ratio in series [1] is over 50. Besides, the EC50 was over 209 µM with L6; 4.48 µM in [2]; 6.1 µM in series [4]; over 300 µM in series [5]; 6.28 µM in [6]; 5.9 µM in series [8]. For the same molecule, the “Ratio EC50” value is reported as 1 in series [3] and 1.1 in [7].

Take `CC(C)C[P+](Cc1ccc(Oc2ccc(C[P+](CC(C)C)(CC(C)C)CC(C)C)cc2)cc1)(CC(C)C)CC(C)C.[Br-].[Br-]`: the selectivity ratio in [1] was over 507. Further, the EC50 with L6 was 51.1 µM; in series [2] it was 1.62 µM; in series [4] it was 0.8 µM; in [5], over 300 µM; in series [6], 1.06 µM; in series [8] it was 0.59 µM. In addition, the “Ratio EC50” value in series [3] came out at 1.3; in series [7], 1.8.

As to `CC(C)C[P+](Cc1ccc(C(=O)c2ccc(C[P+](CC(C)C)(CC(C)C)CC(C)C)cc2)cc1)(CC(C)C)CC(C)C.[Br-].[Br-]`, in series [1], the selectivity ratio is over 110. The EC50 in the series on L6 was over 116 µM; in series [2], 1.46 µM; in [4], 8.34 µM; in series [5] it was over 300 µM; in series [6], 6.3 µM; in series [8] it was 2.62 µM. The “Ratio EC50” value in series [3] amounted to 3.2; in [7], 2.4.

For the molecule `FC(F)(F)c1ccc([P+](Cc2ccc(Cc3ccc(C[P+](c4ccc(C(F)(F)F)cc4)(c4ccc(C(F)(F)F)cc4)c4ccc(C(F)(F)F)cc4)cc3)cc2)(c2ccc(C(F)(F)F)cc2)c2ccc(C(F)(F)F)cc2)cc1.[Br-].[Br-]`, the selectivity ratio in [1] stood at 338. The EC50 with L6 is 7.52 µM; in [2], 1.72 µM; in series [4] it was 0.37 µM; in series [5], 77.1 µM; in [6] it was 0.28 µM; in [8], 0.23 µM. The “Ratio EC50” value was found to be 1.6 in series [3] and 1.2 in series [7].

On to `CC[P+](CC)(Cc1ccc(C(=O)c2ccc(C[P+](CC)(CC)c3ccccc3)cc2)cc1)c1ccccc1.[Br-].[Br-]`, for which the selectivity ratio in [1] was over 35. For the same molecule, the EC50 with L6 is over 128 µM; in [2], 2.9 µM; in [4], 17.8 µM; in series [5], over 300 µM; in series [6], 15.2 µM; in [8], 8.59 µM. In addition, the entries for the “Ratio EC50” value in [3] and in series [7] were 2.1 and 1.8, respectively.

In the case of `Fc1c(F)c(F)c([P+](Cc2ccc(Cc3ccc(C[P+](c4ccccc4)(c4ccccc4)c4c(F)c(F)c(F)c(F)c4F)cc3)cc2)(c2ccccc2)c2ccccc2)c(F)c1F.[Br-].[Br-]`, in [1], the selectivity ratio was over 110. Besides, the EC50 is 16 µM in series [2]; 3.79 µM in series [4]; over 300 µM in [5]; 2.74 µM in series [6]; 2.68 µM in series [8]. Besides, the “Ratio EC50” value in series [3] turned out to be 1.4; in [7] it was 1.

Consider `O=C(c1ccc(C[P+](c2ccc(C(F)(F)F)cc2)(c2ccc(C(F)(F)F)cc2)c2ccc(C(F)(F)F)cc2)cc1)c1ccc(C[P+](c2ccc(C(F)(F)F)cc2)(c2ccc(C(F)(F)F)cc2)c2ccc(C(F)(F)F)cc2)cc1.[Br-].[Br-]`, for which the selectivity ratio in series [1] was over 60. In addition, the EC50 is 25 µM in the series with L6; 16.4 µM in series [2]; 8.51 µM in [4]; over 300 µM in series [5]; 2.73 µM in series [6]; 5.05 µM in [8]. The figures for the “Ratio EC50” value in series [3] and in series [7] were 1.7 and 0.5, respectively.

Turning to `CC[P+](CC)(CC)Cc1ccc(C(=O)c2ccccc2)cc1`, the EC50 with L6 was over 254 µM; in series [2], over 254 µM; in series [4], over 100 µM; in [5] it was over 300 µM; in series [6], over 100 µM; in series [8] it was over 100 µM.
